Article PMC3132207 (Journal of medicinal chemistry, 2011)

Experiments:
[1] = molecular target: heteromeric rod CNG channels consisting of CNGA1 and CNGB1 subunits (Bos taurus, UniProt Q00194+Q28181); assay type: cell-based; details: 20 µM blocker, Vm = +50 mV
chymotrypsin = chymotrypsin (Bos taurus, UniProt P00766); assay: In vitro hydrolysis by chymotrypsin; assay type: in vitro ADME; details: 50 µM compound, 37 °C
Outline: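 Hydrolysis was followed by diode-array UV absorbance at the product peak wavelength, starting on compound addition. Runs were in triplicate. Enzyme activity was confirmed separately with 90 µM 4-nitrophenyl acetate in 0.1 M HEPES, pH 6.5, 37 °C, read at 404 nm for 10 min.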

proteinase K = proteinase K (Parengyodontium album, UniProt P06873); assay: In vitro hydrolysis by proteinase K; assay type: in vitro ADME, Engyodontium album; details: 50 µM compound, 37 °C
Chain of proteinase K (P06873 106-384): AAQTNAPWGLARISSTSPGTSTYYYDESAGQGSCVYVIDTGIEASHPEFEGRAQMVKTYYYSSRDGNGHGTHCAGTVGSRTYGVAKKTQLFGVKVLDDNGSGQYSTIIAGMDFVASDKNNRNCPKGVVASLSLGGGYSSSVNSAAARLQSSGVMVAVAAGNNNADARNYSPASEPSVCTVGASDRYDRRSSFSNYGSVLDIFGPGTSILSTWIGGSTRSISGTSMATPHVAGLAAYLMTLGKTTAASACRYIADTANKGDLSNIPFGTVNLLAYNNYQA

[2] = molecular target: butyrylcholinesterase purified from human blood serum (Homo sapiens, UniProt P06276); assay: In vitro hydrolysis by serum cholinesterase; assay type: in vitro ADME; details: even after 24 h incubations
Chain of butyrylcholinesterase purified from human blood serum (P06276 29-602): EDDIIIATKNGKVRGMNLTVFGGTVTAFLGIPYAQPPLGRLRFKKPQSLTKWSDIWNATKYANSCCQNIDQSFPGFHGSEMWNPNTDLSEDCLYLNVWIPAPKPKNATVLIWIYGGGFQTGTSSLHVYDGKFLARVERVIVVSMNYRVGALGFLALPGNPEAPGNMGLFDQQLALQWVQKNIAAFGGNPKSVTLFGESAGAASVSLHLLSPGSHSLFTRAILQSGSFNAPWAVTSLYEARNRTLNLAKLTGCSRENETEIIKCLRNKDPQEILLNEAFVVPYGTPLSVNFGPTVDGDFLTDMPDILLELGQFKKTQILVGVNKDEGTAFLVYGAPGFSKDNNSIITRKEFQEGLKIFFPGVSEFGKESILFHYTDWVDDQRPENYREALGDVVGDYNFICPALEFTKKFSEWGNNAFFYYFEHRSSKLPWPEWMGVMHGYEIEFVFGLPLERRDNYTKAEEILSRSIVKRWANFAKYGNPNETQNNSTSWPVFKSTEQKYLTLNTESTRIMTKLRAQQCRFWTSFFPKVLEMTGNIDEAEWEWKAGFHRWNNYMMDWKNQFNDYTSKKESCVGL

Chain of heteromeric rod CNG channels consisting of CNGA1 and CNGB1 subunits (Q00194 whole entry): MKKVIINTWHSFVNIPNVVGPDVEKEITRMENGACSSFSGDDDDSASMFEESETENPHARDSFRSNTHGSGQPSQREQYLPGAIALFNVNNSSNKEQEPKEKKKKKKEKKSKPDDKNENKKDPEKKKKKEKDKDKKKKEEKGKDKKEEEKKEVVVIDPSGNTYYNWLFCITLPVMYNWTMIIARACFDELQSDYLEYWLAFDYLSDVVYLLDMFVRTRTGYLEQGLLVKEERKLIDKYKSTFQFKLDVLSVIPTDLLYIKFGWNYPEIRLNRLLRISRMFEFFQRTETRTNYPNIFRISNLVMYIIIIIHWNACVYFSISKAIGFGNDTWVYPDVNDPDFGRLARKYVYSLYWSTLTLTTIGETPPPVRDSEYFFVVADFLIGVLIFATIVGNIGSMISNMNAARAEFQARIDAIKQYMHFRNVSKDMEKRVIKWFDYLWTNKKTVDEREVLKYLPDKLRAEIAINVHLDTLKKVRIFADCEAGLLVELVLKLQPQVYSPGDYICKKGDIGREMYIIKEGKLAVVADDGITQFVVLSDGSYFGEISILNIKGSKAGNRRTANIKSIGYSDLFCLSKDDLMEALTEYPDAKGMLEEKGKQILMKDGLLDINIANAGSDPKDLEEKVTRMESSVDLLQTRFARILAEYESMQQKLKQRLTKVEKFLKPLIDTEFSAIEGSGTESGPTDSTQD
Chain of heteromeric rod CNG channels consisting of CNGA1 and CNGB1 subunits (Q28181 whole entry): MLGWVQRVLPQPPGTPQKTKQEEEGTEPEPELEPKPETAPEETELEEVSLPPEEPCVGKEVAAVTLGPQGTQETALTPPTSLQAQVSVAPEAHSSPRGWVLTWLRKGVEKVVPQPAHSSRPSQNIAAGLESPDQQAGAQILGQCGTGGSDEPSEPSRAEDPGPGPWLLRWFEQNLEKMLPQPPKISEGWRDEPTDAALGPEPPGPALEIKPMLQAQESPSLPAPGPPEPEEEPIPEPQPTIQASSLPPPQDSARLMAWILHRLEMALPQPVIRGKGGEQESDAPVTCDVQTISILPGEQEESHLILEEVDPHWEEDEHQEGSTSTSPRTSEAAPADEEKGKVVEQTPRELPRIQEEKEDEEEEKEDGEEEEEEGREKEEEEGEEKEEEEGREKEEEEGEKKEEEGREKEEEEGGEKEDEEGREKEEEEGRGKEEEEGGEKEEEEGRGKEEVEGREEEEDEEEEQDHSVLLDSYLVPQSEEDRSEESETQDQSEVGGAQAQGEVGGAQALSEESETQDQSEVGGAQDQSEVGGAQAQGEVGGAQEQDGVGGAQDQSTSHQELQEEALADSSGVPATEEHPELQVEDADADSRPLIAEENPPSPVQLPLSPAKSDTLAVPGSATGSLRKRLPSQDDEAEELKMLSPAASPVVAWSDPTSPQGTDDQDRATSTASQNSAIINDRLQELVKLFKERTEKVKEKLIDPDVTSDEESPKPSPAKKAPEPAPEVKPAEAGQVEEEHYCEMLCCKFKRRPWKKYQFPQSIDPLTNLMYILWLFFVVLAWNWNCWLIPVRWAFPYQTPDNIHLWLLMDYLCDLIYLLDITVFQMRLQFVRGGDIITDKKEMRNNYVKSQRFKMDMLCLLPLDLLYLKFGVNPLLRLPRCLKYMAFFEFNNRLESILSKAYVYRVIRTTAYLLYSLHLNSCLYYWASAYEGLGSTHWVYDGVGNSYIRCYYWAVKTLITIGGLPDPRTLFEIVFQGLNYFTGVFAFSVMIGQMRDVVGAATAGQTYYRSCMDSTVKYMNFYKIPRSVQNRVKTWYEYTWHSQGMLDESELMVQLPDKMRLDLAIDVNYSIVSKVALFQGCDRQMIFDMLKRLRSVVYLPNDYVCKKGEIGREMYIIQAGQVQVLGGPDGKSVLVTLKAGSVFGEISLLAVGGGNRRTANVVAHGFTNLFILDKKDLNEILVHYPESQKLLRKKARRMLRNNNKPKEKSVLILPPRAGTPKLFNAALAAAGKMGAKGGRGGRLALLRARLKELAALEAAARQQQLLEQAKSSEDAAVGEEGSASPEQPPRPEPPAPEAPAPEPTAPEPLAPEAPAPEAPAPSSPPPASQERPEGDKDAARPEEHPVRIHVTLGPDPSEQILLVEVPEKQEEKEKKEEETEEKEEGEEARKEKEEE

| SMILES | block of 2 mM cGMP-induced currents [1] | hydrolysis by chymotrypsin (chymotrypsin) | hydrolysis by proteinase K (proteinase K) | hydrolysis product detection by butyrylcholinesterase [2] |
| --- | --- | --- | --- | --- |
| COc1ccc([C@H]2Sc3ccccc3N(CCN(C)C)C(=O)[C@H]2OC(C)=O)cc1 (relative stereo) [l-cis-diltiazem] | 74.2 ± 5.8% | – | – | – |
| CCCCNc1ccc(C(=O)NCCN(C)C)cc1 [Compound 6, 4-(Butylamino)-N-(2-(dimethylamino)ethyl)benzamide] | – | resistant | resistant | – |
| CCCCCCCCNc1ccc(C(=O)NCCN(C)C)cc1 [Compound 7, 4-(Octylamino)-N-(2-(dimethylamino)ethyl)benzamide] | – | resistant | resistant | – |
| CCCCNc1ccc(C(=S)NCCN(C)C)cc1 [Compound 8, 4-(Butylamino)-N-(2-(dimethylamino)ethyl)benzothioamide] | – | completely resistant | completely resistant | much too stable for our system to detect any hydrolysis product |
| CCCCCCCCNc1ccc(C(=S)NCCN(C)C)cc1 [Compound 9, 4-(Octylamino)-N-(2-(dimethylamino)ethyl)benzothioamide] | – | completely resistant | completely resistant | much too stable for our system to detect any hydrolysis product |
